From ChEMBL document CHEMBL1121831 (1981) come the findings set out here.

Molecules are shown by their SMILES.

Experiment [1] has as its system CCRF-CEM (Homo sapiens). Put plainly: Percent inhibition of human lymphoblastic leukemia cell growth (48h) at 10 uM.
Experiment [2] has as its system CCRF-CEM. In words: Compound was tested for the inhibition of growth of human lymphoblastic leukemia cells (CEM). The class given is functional. To be noted: read-out: ID50 (the source's name). An outline of the steps:
(§1)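 CEM human lymphoblastic and L1210 murine leukemia cells were grown in culture with drug for 48 h, at concentrations up to 10 μM. The read-out was growth inhibition, given as ID50 or, where ID50 was not reached, as percent inhibition at 10 μM. Values are averages of triplicate experiments.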

Experiment [3] concerns L1210. In words: Compound was tested for the inhibition of growth of murine leukemia cells (L1210). To be noted: Mus musculus, read-out: ID50 (the source's name). The class given is functional. The method in brief: as §1
Experiment [4] has as its target Dihydrofolate reductase (Lactobacillus casei) (UniProt P00381). Put plainly: Compound is evaluated for binding to Lactobacillus casei dihydrofolate reductase using kinetic assay. To be noted: Lacticaseibacillus casei.
Experiment [5] concerns the target T1, Dihydrofolate reductase (Mus musculus) (UniProt P00375).
T1 sequence (whole entry): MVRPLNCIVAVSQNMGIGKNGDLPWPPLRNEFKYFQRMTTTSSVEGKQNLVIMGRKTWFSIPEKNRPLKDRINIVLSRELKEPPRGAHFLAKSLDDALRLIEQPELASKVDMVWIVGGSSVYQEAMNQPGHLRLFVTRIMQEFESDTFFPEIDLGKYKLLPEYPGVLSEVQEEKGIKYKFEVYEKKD
In words: Compound is evaluated for binding to L1210 mouse leukemia cells dihydrofolate reductase using ligand-binding assay.

Experiment [6] concerns RBL-1. In words: Compound was tested for the inhibition of growth of rat basophilic leukemia (RBL) cells. The class given is functional. To be noted: read-out: ID50 (the source's name).
Experiment [7] relates to L1210. Put plainly: Compound is evaluated for activity against L1210 leukemia in mice, at dose 80 mg/kg. The class given is functional, Mus musculus. An outline of the steps: (§2)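 B6D2F1 mice were inoculated ip with 10^5 L1210 cells on day 0. Test agents were given ip on days 1, 4 and 7 in 10% Tween 80 or a 1:1:8 emulphor-ethanol-water suspension; MTX was given ip as the disodium salt in water. Groups were mostly five mice. Read-out was median survival of treated vs control mice (days) and % increase in life span.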

Experiment [8] deals with Mus musculus. In words: Compound is evaluated for activity against L1210 leukemia in mice, at dose 160 mg/kg expressed as T/C=15/9. The class given is functional. The method in brief:
as §2

The subject of experiment [9] is Mus musculus. Put plainly: Compound is evaluated for activity against L1210 leukemia in mice, at dose 80 mg/kg expressed as T/C=11/9. The class given is functional. An outline of the steps:
as §2

The subject of experiment [10] is L1210. In words: Compound is evaluated for activity against L1210 leukemia in mice, at dose 160 mg/kg. The class given is functional, Mus musculus. An outline of the steps:
as §2

For experiment [11], the system named is L1210. Put plainly: Compound is evaluated for percent increase in life span against L1210 leukemia in mice, at dose 80 mg/kg. It is filed as functional. To be noted: Mus musculus. An outline of the steps:
(§3)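 B6D2F1 mice were inoculated ip with 10⁵ L1210 cells on day 0. Drug was given ip on days 1, 4 and 7 (q3d) as a suspension in 10% Tween 80 or 1:1:8 emulphor–ethanol–water, or as the disodium salt in water. The read-out was median survival of treated versus control mice (T/C, days), expressed as % increase in life span.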

Experiment [12] deals with L1210. Put plainly: Compound is tested for the inhibition of growth of murine leukemia cells (L1210). The class given is functional. To be noted: Mus musculus, read-out: ID50 (the source's name). The method in brief: as §1
Experiment [13] has as its system L1210. In words: Compound is evaluated for percent increase in life span against L1210 leukemia in mice, at dose 160 mg/kg. It is filed as functional. To be noted: Mus musculus. The method in brief:
as §3

For experiment [14], the system named is CCRF-CEM. In words: Compound is tested for the inhibition of growth of human lymphoblastic leukemia cells (CEM). It is filed as functional. To be noted: read-out: ID50 (the source's name). The method in brief: as §1
The subject of experiment [15] is L1210. In words: Compound is evaluated for activity against L1210 leukemia in mice, at dose 7.5 mg/kg in experiment 1. It is filed as functional, Mus musculus. The method in brief: as §2
The test system of experiment [16] is L1210. In words: Compound is evaluated for activity against L1210 leukemia in mice, at dose 40 mg/kg in experiment 2. It is filed as functional, Mus musculus. An outline of the steps:
as §2

The subject of experiment [17] is L1210. In words: Compound is evaluated for percent increase in life span against L1210 leukemia in mice, at dose 7.5 mg/kg in experiment 1. It is filed as functional. To be noted: Mus musculus. The method in brief: as §3
The test system of experiment [18] is L1210. In words: Compound is evaluated for percent increase in life span against L1210 leukemia in mice, at dose 40 mg/kg in experiment 2. It is filed as functional. To be noted: Mus musculus. The method in brief: as §3
Experiment [19] concerns Mus musculus. Put plainly: Compound is evaluated for activity against L1210 leukemia in mice, at dose 7.5 mg/kg expressed as T/C in experiment 1. The class given is functional. An outline of the steps:
as §2

The subject of experiment [20] is L1210. Put plainly: Compound is evaluated for activity against L1210 leukemia in mice, at dose 15 mg/kg in experiment 1. The class given is functional, Mus musculus. An outline of the steps:
as §2

Experiment [21] deals with Mus musculus. In words: Compound is evaluated for activity against L1210 leukemia in mice, at dose 40 mg/kg expressed as T/C in experiment 2. It is filed as functional. An outline of the steps: as §2
Experiment [22] concerns L1210. In words: Compound is evaluated for activity against L1210 leukemia in mice, at dose 20 mg/kg in experiment 2. It is filed as functional, Mus musculus. The method in brief: as §2
Experiment [23] concerns Mus musculus. In words: Compound is evaluated for activity against L1210 leukemia in mice, at dose 20 mg/kg expressed as T/C in experiment 2. It is filed as functional. The method in brief:
as §2

Experiment [24] deals with L1210. Put plainly: Compound is evaluated for percent increase in life span against L1210 leukemia in mice, at dose 15 mg/kg in experiment 1. To be noted: Mus musculus. The class given is functional. The method in brief:
as §3

The test system of experiment [25] is L1210. In words: Compound is evaluated for percent increase in life span against L1210 leukemia in mice, at dose 20 mg/kg in experiment 2. It is filed as functional. To be noted: Mus musculus. The method in brief:
as §3

The test system of experiment [26] is Mus musculus. In words: Compound is evaluated for activity against L1210 leukemia in mice, at dose 15 mg/kg expressed as T/C in experiment 1. The class given is functional. An outline of the steps: as §2
Experiment [27] deals with T1, Dihydrofolate reductase (Mus musculus). Put plainly: Affinity for mammalian (L1210 mouse leukemia) dihydrofolate reductase. An outline of the steps:
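Partially purified DHFR from L1210 cells, diluted 8-fold in 0.1 M KH2PO4 (pH 6.2) with 0.1% BSA and 1 mM NADPH, then held on ice 5 min. Competition with [3H]MTX over serial 5-fold dilutions starting from a 6 μM solution, 5 min at 0 °C. Unbound ligand removed with Norite charcoal and the supernatant counted; ID50 (50% drop in bound label) read from a logit-log plot.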

Experiment [28] has as its target Dihydrofolate reductase (Lactobacillus casei) (UniProt P00381). In words: Affinity for partially purified bacterial (Lactobacillus casei) dihydrofolate reductase. To be noted: Lacticaseibacillus casei.

Dihydrofolate reductase (Lactobacillus casei), sequence (P00381 whole entry): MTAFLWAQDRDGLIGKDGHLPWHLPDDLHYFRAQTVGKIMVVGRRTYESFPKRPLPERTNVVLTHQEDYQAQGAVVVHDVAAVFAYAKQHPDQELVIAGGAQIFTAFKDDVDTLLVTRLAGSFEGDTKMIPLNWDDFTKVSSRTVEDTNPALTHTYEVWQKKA

On to `CN(Cc1cnc2nc(N)nc(N)c2n1)c1ccc(C(=O)NC(CCC(=O)NC23CC4CC(CC(C4)C2)C3)C(=O)NC23CC4CC(CC(C4)C2)C3)cc1` (stereo not given), for which the inhibition – broadly, the drop in the measured response relative to a control, in per cent – at 10 µM in experiment [1] was 38%. The IC50 in experiment [2] was above 10000 nM; in [3], 3400 nM; in experiment [6], 1600 nM. Moreover, the ID50 was found to be 6300 nM in [4] and 3100 nM in [5].
As for `COc1ccc(CNC(=O)CCC(NC(=O)c2ccc(N(C)Cc3cnc4nc(N)nc(N)c4n3)cc2)C(=O)NCc2ccc(OC)cc2)cc1` (stereo not given), the MTX equivalent in experiment [7] was determined as 64 mg/kg; in [10] it was 128 mg/kg. In addition, the “Median T/C” value in [8] is 15 days; in [9] it was 11 days. This compound also came in with an inhibition at 10 µM in experiment [1] of 44%. Moreover, the ID50 in experiment [4] was 400 nM; in experiment [5] it was 130 nM. Also, in experiment [11], the ILS (as a rule, the gain in survival time of treated over control animals, in per cent) at 80 mg/kg is 22%. Further, the IC50 is 8200 nM in experiment [12] and above 10000 nM in experiment [14]. In addition, the ILS at 160 mg/kg in [13] came to 66%.
For `CN(Cc1cnc2nc(N)nc(N)c2n1)c1ccc(C(=O)NC(CCC(=O)NO)C(=O)O)cc1` (stereo not given), the MTX equivalent is 7.3 mg/kg in experiment [15], 38.8 mg/kg in [16], 14.6 mg/kg in experiment [20] and 19.4 mg/kg in experiment [22]. The ILS at 7.5 mg/kg in experiment [17] worked out at 50%. Besides, the increase in life span (ILS) at 40 mg/kg in experiment [18] turned out to be 111%. Further, the “Median T/C” value came to 15 days in experiment [19], 19 days in experiment [21], 17 days in experiment [23] and 16 days in experiment [26]. The values for the ID50 in experiment [4] and in [5] were 30 nM and 4.8 nM, respectively. Further, the IC50 in [12] was found to be 62 nM; in experiment [14], 250 nM. This compound returned an ILS at 15 mg/kg in experiment [24] of 60%. Also, the increase in life span (ILS) at 20 mg/kg in [25] stood at 89%.
As to `CN(Cc1ccccc1)C(=O)CCC(NC(=O)c1ccc(N(C)Cc2cnc3nc(N)nc(N)c3n2)cc1)C(=O)N(C)Cc1ccccc1` (stereo not given), the figures for the IC50 in [2] and in experiment [3] were 6400 nM and 9400 nM, respectively. Also, the ID50 in experiment [27] is 26 nM; in [28] it was 440 nM.
For the compound `CN(Cc1cnc2nc(N)nc(N)c2n1)c1ccc(C(=O)NC(CCC(=O)N2CCCCC2)C(=O)N2CCCCC2)cc1` (stereo not given), the ID50 in experiment [4] was 250 nM; in experiment [5], 12 nM. For the same compound, in experiment [12], the IC50 was above 10000 nM.
